Compound activity from PubChem.
Compounds with a hit are over-represented: about 4.8% of the library has one in this group of screens.
ERa coact inh = ER-alpha (human) coactivator binding inhibition; 86,000 tested, 1.7% active; inhibition, % at 25.6 µM; P03372; AID 629; TR-FRET ER-alpha LBD / SRC-1 peptide, estradiol-bound; in the data active = inhibition above about 50%;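 also: 0% = receptor plus peptide control and 100% = peptide only without receptor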
ERa SRC1 pot = ER-alpha (human) coactivator binding potentiation; P03372; TR-FRET ERalpha-LBD/SRC-Cy5 coactivator binding, 2 h; 100 = basal binding, no effect; coactivator binding (% of control), % at 25.6 µM; 86,000 tested, 1.3% active; AID 639; in the data active = activity above about 200%;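 also: binding measured in presence of low estradiol as agonist stimulus; 0% = peptide alone without receptor and 100% = receptor with peptide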
RORa activator = activators of human nuclear receptor RORA | 65,000 tested, 1.5% active | CHO-K1 Gal4-RORA LBD luciferase reporter, luminescence; percent increase over mock-subtracted basal signal | AID 560 | activation, % at 10 µM | P35398;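 active = activation above the mean of all tested compounds plus 3 SD, cut at about 49% in these data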;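 also: 0% = DMSO-treated RORA cells and 100% = added signal equal to DMSO minus mock-transfected cells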
Target sequence (P35398 whole entry, looked up, the tested form may be a part): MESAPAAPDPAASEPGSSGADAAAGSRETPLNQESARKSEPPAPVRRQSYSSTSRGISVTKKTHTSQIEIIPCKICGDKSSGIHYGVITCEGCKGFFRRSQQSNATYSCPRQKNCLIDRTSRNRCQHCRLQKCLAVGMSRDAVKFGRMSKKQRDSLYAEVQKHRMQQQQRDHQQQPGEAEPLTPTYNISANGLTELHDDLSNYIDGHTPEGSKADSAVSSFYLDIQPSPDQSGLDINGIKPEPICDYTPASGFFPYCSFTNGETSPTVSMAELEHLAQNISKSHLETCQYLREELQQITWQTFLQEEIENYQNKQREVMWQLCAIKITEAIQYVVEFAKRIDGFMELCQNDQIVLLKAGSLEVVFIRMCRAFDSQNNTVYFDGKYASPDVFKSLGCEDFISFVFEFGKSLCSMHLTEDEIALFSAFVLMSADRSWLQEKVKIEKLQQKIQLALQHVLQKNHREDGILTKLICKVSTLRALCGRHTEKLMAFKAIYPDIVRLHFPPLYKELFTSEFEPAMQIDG
Pyk2 oligo antag = blocks oligomerization of human Pyk2 in cells; Q293 cells, Pyk2 FERM NanoBiT luminescence; active compounds read low; AID 1347419; 99,000 tested, 0.83% active; z-score (the deposit names both 25 µM and 10 µM); Q14289;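 active = Z-score of -3 or lower, scaled per plate to the spread of control and sample wells; inactive = z-score above -3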;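 also: negative z-score means lost luminescence so less FERM oligomerization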
ERb SRC1 inh = blocks coactivator binding to human estrogen receptor beta. Q92731. TR-FRET ER-beta LBD / SRC1-Cy5 peptide binding; receptor agonist-loaded with 1 µM estradiol. 86,000 tested, 1.3% active. AID 633. inhibition, % at 25.6 µM;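 active = compounds whose percent inhibition of the receptor-coactivator binding signal exceeds about 50% in the single-dose screen, limit read from the data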;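 also: 0% = receptor plus peptide wells without compound and 100% = peptide-only wells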
SF1 activator = activates the human nuclear receptor SF-1 | Q13285 | CHO-K1 Gal4-SF-1 LBD luciferase reporter; % increase over DMSO SF-1-specific signal | activation, % at 10 µM | 65,000 tested, 1.9% active;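 active = activation above the mean activation of all tested compounds plus 3 SD, cut at about 50% in these data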
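Assay system: CHO-K1 cells co-transfected with Gal4 DBD–human SF-1 LBD, 5xGal4 luciferase reporter; doses: 10 µM only; incubation: 20 h compound exposure at 37 °C after 1 h cell settling; signal: luciferase light emission; evaluation: percent activation versus DMSO; repeats: one test per compound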
Starred values were filed as active, the others as inactive; [ ] = another dose, or the depositor's remark.

For c1ccc2cc(OCc3nc4ccccc4[nH]3)ccc2c1 the results were ERa coact inh -13.8, ERa SRC1 pot 101.4, Pyk2 oligo antag 0.72 and ERb SRC1 inh -18.3.
COc1ccc(NC(=O)Cn2c(-c3ccccc3)cn(-c3ccc(C)cc3)c2=O)cc1 was read as ERa coact inh 4.9, ERa SRC1 pot 200.9*, Pyk2 oligo antag -0.96 and ERb SRC1 inh 4.2.
Screening COCCn1c(COc2ccc(C)cc2)nc2ccccc21 returned ERa coact inh -14.9, ERa SRC1 pot 97.0, RORa activator 40.0, Pyk2 oligo antag -1.01, ERb SRC1 inh -14.2 and SF1 activator 49.9*.
Screening CCOC(=O)c1sc2nc3c(cc2c1N)COC(C)(CC)C3 (configuration not stated) returned ERa coact inh -3.6, ERa SRC1 pot 110.7, Pyk2 oligo antag 0.76 and ERb SRC1 inh -9.5.
Screening CCOC(=O)c1c(NC(=O)CSc2nnnn2C)sc(C)c1-c1ccc(C)cc1 returned ERa coact inh -4.8, ERa SRC1 pot 73.7, RORa activator -11.4, Pyk2 oligo antag -4.24*, ERb SRC1 inh -1.4 and SF1 activator 2.0.
O=C(NNc1ccc([N+](=O)[O-])cc1)C12CC3CC(CC(C3)C1)C2 was read as Pyk2 oligo antag 0.22.
Screening CCOc1ccc(-c2ncncc2-c2ccc(OC)cc2)c(O)c1 returned ERa coact inh 12.6, ERa SRC1 pot 70.4, RORa activator -0.6, Pyk2 oligo antag -1.07, ERb SRC1 inh 27.9 and SF1 activator -9.3.
Screening COc1cc2c3nnc(-c4ccc(F)cc4)c-3cn(Cc3cccc(C)c3)c2cc1OC returned ERa coact inh 18.3, ERa SRC1 pot 366.3*[fluorescence artefact?] and ERb SRC1 inh 29.4.
CCN1CCC(C(N)=O)CC1 was read as ERa coact inh 2.8, ERa SRC1 pot 105.0, Pyk2 oligo antag -0.13 and ERb SRC1 inh 51.0*.
For Cc1cc(C(=O)Nc2nc3ccc(S(C)(=O)=O)cc3s2)c(C)o1 the results were ERa coact inh 3.1, ERa SRC1 pot 165.3, RORa activator 89.1*, Pyk2 oligo antag 0.86, ERb SRC1 inh 0.9 and SF1 activator 50.4*.
CCOC(=O)c1c(C)oc2ccc(NS(=O)(=O)c3cccs3)cc12 was read as ERa coact inh 7.3, ERa SRC1 pot 90.6, Pyk2 oligo antag -1.19 and ERb SRC1 inh 6.5.
`CCCCc1noc2c1/C(=N\O)CC(c1ccccc1)C2` (configuration not stated) gave ERa coact inh -7.6, ERa SRC1 pot 92.1, RORa activator 71.7*, Pyk2 oligo antag -1.33, ERb SRC1 inh 0.9 and SF1 activator 32.3.
`COc1ccc(-c2nn(-c3ccccc3)cc2C(=O)Nc2nccs2)cc1` gave ERa coact inh 1.6, ERa SRC1 pot 112.0, Pyk2 oligo antag -2.94 and ERb SRC1 inh 6.3.
Screening COc1ccc(C(=O)Nc2cccc(N(C)S(C)(=O)=O)c2)cc1OC returned ERa coact inh -15.1, ERa SRC1 pot 96.6, RORa activator 32.4, Pyk2 oligo antag 0.19, ERb SRC1 inh -1.9 and SF1 activator 20.7.
`O=c1cc(-c2ccccc2)[nH]n1-c1nc2ccccc2s1` gave ERa coact inh 11.9, ERa SRC1 pot 82.7, RORa activator 30.9, Pyk2 oligo antag -0.13, ERb SRC1 inh 7.1 and SF1 activator 35.8.
Screening COc1ccc(-c2cc3nc[nH]c(=O)c3s2)cc1 returned ERa coact inh 6.8, ERa SRC1 pot 117.0, Pyk2 oligo antag 1.04 and ERb SRC1 inh 6.0.
For O=C(NNC(=O)C1CC1c1ccccc1)Nc1cccc(Cl)c1 (configuration not stated) the results were Pyk2 oligo antag 0.43.
Cc1nc2ccc(NC(=O)c3ccc(Cl)s3)cc2s1 was read as ERa coact inh 16.5, ERa SRC1 pot 95.8, RORa activator 80.5*, ERb SRC1 inh -15.4 and SF1 activator 76.0*.
`COC(=O)c1ccc(CSc2nc3c(cnn3-c3ccccc3)c(=O)[nH]2)o1` gave ERa coact inh -38.3, ERa SRC1 pot 258.1*[fluorescence artefact?], RORa activator -1.5, Pyk2 oligo antag -1.4, ERb SRC1 inh -18.3 and SF1 activator 0.1.
`Fc1ccc(Sc2cc(Cl)c(-c3ccccc3)nn2)cc1` gave Pyk2 oligo antag -3.49*.
COc1ccc(-c2cnnn2-c2ccc(NC(=O)c3ccc(S(=O)(=O)N4CCCCC4)cc3)cc2)cc1 was read as Pyk2 oligo antag 0.52.
Screening N#CC(c1ccc(O)cc1)N1CCOCC1 (configuration not stated) returned ERa coact inh -14.6, ERa SRC1 pot 112.4, Pyk2 oligo antag 1.73 and ERb SRC1 inh -23.7.
Screening Cc1cccc(-n2ccnc2SCC(=O)Nc2nccs2)c1 returned ERa coact inh -2.5, ERa SRC1 pot 115.4, RORa activator -13.2, Pyk2 oligo antag -0.76, ERb SRC1 inh -11.3 and SF1 activator 60.2*.
`CCC(=O)Nc1ccc2c(c1)nc(CN1CCN(C(C)=O)CC1)n2C` gave ERa coact inh -8.9, ERa SRC1 pot 100.0, Pyk2 oligo antag 0.15 and ERb SRC1 inh -10.8.
Screening O=C(O)/C(=C\c1ccco1)NC(=O)c1cccc2ccccc12 returned Pyk2 oligo antag -0.6.
`COc1ccc(CC(=O)Nc2cccc(-c3nnc(-c4ccc(C)cc4)o3)c2)cc1OC` gave RORa activator -5.7, Pyk2 oligo antag -2.47 and SF1 activator -0.8.
Screening O=C(Nc1ccc(O)cc1C(=O)O)c1ccc2c(c1)C(=O)N(Cc1ccco1)C2=O returned ERa coact inh 49.3, ERa SRC1 pot 34.0, RORa activator 2.4, Pyk2 oligo antag -1.67, ERb SRC1 inh 54.2* and SF1 activator -13.4.
`Cc1cc(N2C3CCC2CC(O)(c2ccc(F)cc2)C3)nc(-c2ccccc2)n1` (configuration not stated) gave ERa coact inh -3.8, ERa SRC1 pot 96.5, RORa activator 11.0, Pyk2 oligo antag -3.07*, ERb SRC1 inh 1.7 and SF1 activator -12.7.
For COc1ccc2oc(C(=O)C3CC3)c(N)c2c1 the results were ERa coact inh -40.6, ERa SRC1 pot 98.0, RORa activator 68.4*, Pyk2 oligo antag -0.56, ERb SRC1 inh -21.8 and SF1 activator 74.0*.
`COc1ccccc1-c1ccc(NC2CCCCC2)nn1` gave ERa coact inh -7.0, ERa SRC1 pot 91.9, RORa activator 27.2, Pyk2 oligo antag -0.16, ERb SRC1 inh -6.1 and SF1 activator 80.5*.
